Blank lines part the entries; values can stand above or below the compound they belong to. *1 amine or outer side, *2 acyl side, *3 side chain or, on linkers, in order; H or OH if unused. Where a SMILES comes first, the peptide text is derived from it. Bridges are numbered along the chain shown (N, C = ends). [ ]: non-standard residue; d: D form. The star is where a group is joined. Staurosporine = CO[C@@H]1[C@H](N(C)*)C[C@H]2O[C@]1(C)n1c3ccccc3c3c4c(c5c6ccccc6n2c5c31)C(=O)NC4; Suc = O=C(CCC(=O)[*:2])[*:1]; Dap = NC[C@H](N)C(=O)O; βAla = NCCC(=O)O
Tests used:
[1] = target: Phosphatidylinositol 4,5-bisphosphate 3-kinase catalytic subunit alpha isoform (Homo sapiens) (UniProt P42336); test: Binding affinity to human PIK3Calpha at 500 nM by cell-based competition binding assay relative to control in presence of DTT
[2] = target: Serine/threonine-protein kinase pim-1 (Homo sapiens) (UniProt P11309); test: Binding affinity to human PIM1 at 500 nM by cell-based competition binding assay relative to control in presence of DTT
[3] = target: Receptor tyrosine-protein kinase erbB-4 (Homo sapiens) (UniProt Q15303); test: Binding affinity to human ERBB4 at 500 nM by cell-based competition binding assay relative to control in presence of DTT
Procedure, shortened: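 Commercial (Ambit) competitive kinase-binding panel of 90 kinases measured the binding profile. Run under reducing conditions of 7.5 mM DTT. Binding is expressed relative to control.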

[4] = target: Mitogen-activated protein kinase kinase kinase 9 (Homo sapiens) (UniProt P80192); test: Binding affinity to human MLK1 at 500 nM by cell-based competition binding assay relative to control in presence of DTT
[5] = target: Platelet-derived growth factor receptor beta (Homo sapiens) (UniProt P09619); test: Binding affinity to human PDGFRbeta at 500 nM by cell-based competition binding assay relative to control in presence of DTT
[6] = target: RAF proto-oncogene serine/threonine-protein kinase (Homo sapiens) (UniProt P04049); test: Binding affinity to human RAF1 at 500 nM by cell-based competition binding assay relative to control in presence of DTT
[7] = target: T1, Tyrosine-protein kinase JAK3 (Homo sapiens) (UniProt P52333); test: Binding affinity to human JAK3 kinase domain 2 at 200 nM by cell-based competition binding assay relative to control in presence of DTT
T1 sequence (whole entry): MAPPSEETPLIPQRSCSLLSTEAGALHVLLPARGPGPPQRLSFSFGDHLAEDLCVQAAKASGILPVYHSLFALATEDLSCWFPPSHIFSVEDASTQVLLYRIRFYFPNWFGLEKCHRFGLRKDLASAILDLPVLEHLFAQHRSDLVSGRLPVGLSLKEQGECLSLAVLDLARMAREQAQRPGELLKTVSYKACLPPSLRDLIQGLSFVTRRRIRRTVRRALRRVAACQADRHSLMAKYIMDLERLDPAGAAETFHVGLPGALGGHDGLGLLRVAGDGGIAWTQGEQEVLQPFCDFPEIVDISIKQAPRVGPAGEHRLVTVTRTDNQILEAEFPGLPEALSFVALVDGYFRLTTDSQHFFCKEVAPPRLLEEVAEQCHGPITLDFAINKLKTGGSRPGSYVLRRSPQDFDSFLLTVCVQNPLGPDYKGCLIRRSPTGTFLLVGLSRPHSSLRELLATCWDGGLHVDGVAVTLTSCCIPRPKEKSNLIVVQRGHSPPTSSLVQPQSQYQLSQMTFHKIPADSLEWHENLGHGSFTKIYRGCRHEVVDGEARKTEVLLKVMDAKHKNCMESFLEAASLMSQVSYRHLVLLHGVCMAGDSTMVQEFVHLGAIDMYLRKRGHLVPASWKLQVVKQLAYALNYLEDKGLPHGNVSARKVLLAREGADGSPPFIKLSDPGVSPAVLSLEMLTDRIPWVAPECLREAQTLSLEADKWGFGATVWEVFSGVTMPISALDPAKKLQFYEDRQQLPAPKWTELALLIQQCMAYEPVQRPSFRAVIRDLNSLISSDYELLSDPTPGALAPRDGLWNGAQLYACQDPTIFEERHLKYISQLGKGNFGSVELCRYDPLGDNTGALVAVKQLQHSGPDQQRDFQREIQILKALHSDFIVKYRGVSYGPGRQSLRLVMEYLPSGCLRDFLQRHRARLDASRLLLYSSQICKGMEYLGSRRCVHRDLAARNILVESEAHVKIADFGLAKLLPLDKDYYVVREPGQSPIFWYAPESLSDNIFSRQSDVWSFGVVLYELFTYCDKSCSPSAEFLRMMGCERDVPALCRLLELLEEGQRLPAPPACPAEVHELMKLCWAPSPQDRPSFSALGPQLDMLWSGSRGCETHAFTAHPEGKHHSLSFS
Procedure, shortened: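 Competition binding screen (Ambit) across a panel of 90 kinases, scoring test ligand displacement of each kinase's binding relative to control. The screen ran under reducing conditions with 7.5 mM DTT.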

[8] = target: Non-receptor tyrosine-protein kinase TYK2 (Homo sapiens) (UniProt P29597); test: Binding affinity to human TYK2 kinase domain 2 at 200 nM by cell-based competition binding assay relative to control in presence of DTT
[9] = target: Tyrosine-protein kinase receptor UFO (Homo sapiens) (UniProt P30530); test: Binding affinity to human AXL at 200 nM by cell-based competition binding assay relative to control in presence of DTT
Procedure, shortened: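 Kinase binding profiling ran on a commercial (Ambit) competitive binding screen against a panel of 90 kinases. The screen used reducing conditions with 7.5 mM DTT. To withstand the DTT, the bivalent ligand was tested as its amide isostere, with the disulfide replaced. A staurosporine derivative carrying a 3 β-alanine linker was run as the reference compound.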

[10] = target: T2, Testis-specific serine/threonine-protein kinase 1 (Homo sapiens) (UniProt Q9BXA7); test: Binding affinity to human TSSK1 at 50 nM by cell-based competition binding assay relative to control in presence of DTT
T2 sequence (whole entry): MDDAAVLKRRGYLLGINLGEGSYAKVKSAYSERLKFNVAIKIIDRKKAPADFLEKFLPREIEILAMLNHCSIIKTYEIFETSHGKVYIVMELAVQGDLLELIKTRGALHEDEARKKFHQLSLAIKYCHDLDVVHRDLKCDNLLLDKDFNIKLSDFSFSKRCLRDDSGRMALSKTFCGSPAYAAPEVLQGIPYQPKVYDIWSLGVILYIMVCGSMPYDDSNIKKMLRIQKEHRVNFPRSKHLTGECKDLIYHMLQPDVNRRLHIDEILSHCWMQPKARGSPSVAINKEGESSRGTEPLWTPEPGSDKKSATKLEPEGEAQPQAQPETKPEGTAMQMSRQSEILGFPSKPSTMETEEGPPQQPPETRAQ

- Activity [1]: 100%
- Activity [2]: 20%
- Activity [3]: 70%
- Activity [4]: 0.55%
- Activity [5]: 0.05%
- Activity [6]: 73%
SMILES: CO[C@@H]1[C@H](N(C)C(=O)CCC(=O)NCCC(=O)NCCC(=O)NCCC(N)=O)C[C@H]2O[C@]1(C)n1c3ccccc3c3c4c(c5c6ccccc6n2c5c31)C(=O)NC4

- Activity [7]: 4.6%
- Activity [8]: 62%
- Activity [9]: 58%
SMILES: CO[C@@H]1[C@H](N(C)C(=O)CCC(=O)NCCC(=O)NCCC(=O)NCCC(=O)NCCC(=O)NCCC(=O)NCCC(=O)NCCC(=O)N[C@H]2CSSC[C@@H](C(=O)NCC(N)=O)NC(=O)CNC(=O)[C@H](Cc3ccccc3)NC(=O)[C@H](C(C)C)NC(=O)[C@H](CCCNC(=N)N)NC(=O)[C@H](Cc3ccccc3)NC(=O)[C@H](C(C)C)NC2=O)C[C@H]2O[C@]1(C)n1c3ccccc3c3c4c(c5c6ccccc6n2c5c31)C(=O)NC4 ({Staurosporine-Suc-βAla-βAla-βAla-βAla-βAla-βAla-βAla}-CVFRVFGCG-NH2; disulfide 1-8)

- Activity [10]: 100%
SMILES: CO[C@@H]1[C@H](N(C)C(=O)CCC(=O)NCCC(=O)NCCC(=O)NCCC(=O)NCCC(=O)NCCC(=O)NCCC(=O)NCCC(=O)N[C@H]2CNC(=O)C[C@@H](C(N)=O)NC(=O)CNC(=O)[C@H](Cc3ccccc3)NC(=O)[C@H](C(C)C)NC(=O)[C@H](CCCNC(=N)N)NC(=O)[C@H](Cc3ccccc3)NC(=O)[C@H](C(C)C)NC2=O)C[C@H]2O[C@]1(C)n1c3ccccc3c3c4c(c5c6ccccc6n2c5c31)C(=O)NC4 ({Staurosporine-Suc-βAla-βAla-βAla-βAla-βAla-βAla-βAla}-[Dap]VFRVFGD-NH2; lactam 1-8)
